# In ChEMBL document CHEMBL4414639, “Synthesis, Pharmacological Characterization, and Structure-Activity Relationships of Noncanonical Selective Agonists for α7 nAChRs” (J Med Chem, 2019):
# Calls of active or inactive are those of the source. The rule behind the calls is not given here.
# Tests used:
# [1] = target: T1, 5-hydroxytryptamine receptor 3A (Homo sapiens) (UniProt P46098); experiment: Antagonist activity at 5HT3A (unknown origin) transfected in HEK cells assessed as decrease in agonist-induced intracellular calcium release incubated for 30 mins by FRET assay; type: cell-based
# T1 sequence (whole entry): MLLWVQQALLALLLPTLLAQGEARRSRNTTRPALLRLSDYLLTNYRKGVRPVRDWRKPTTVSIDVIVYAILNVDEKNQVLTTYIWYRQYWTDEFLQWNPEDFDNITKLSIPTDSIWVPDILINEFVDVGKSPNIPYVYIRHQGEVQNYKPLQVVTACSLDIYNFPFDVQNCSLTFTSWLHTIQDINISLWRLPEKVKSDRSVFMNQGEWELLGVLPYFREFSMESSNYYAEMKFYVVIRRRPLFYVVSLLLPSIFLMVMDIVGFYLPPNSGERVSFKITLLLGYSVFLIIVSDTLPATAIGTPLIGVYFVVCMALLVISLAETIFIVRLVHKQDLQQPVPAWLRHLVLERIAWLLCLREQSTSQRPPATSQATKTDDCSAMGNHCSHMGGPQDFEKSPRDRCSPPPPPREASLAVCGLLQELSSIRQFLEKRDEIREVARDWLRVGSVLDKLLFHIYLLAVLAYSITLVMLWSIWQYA
# Procedure, shortened: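 CNiFER HEK cell monolayers stably expressing the receptor. Test compound at three concentrations in aCSF, preincubated 30 min at 37 °C, 6% CO2, before agonist addition: epibatidine for α4β2, 5-HT for 5-HT3A. TN-XXL FRET ratio (527/485 nm) read over 120 s at 37 °C, agonist injected at 30 s, triplicate wells. Agonist EC50 shifts fitted. KA computed as [A]/(DR−1) (competitive) or [A]/(Δmax/Δ−1) (noncompetitive). At least three independent experiments. α4β2 stoichiometry not distinguished.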
# [2] = target: T2, Neuronal acetylcholine receptor subunit alpha-7 (Homo sapiens, UniProt P36544); experiment: Agonist activity at human alpha7 nAChR transfected in HEK cells assessed as increase in intracellular calcium release incubated for 30 mins in presence of PNU-120596 by FRET assay; type: cell-based
# Procedure, shortened: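 HEK cell line stably expressing α7 nAChR and the CNiFER (TN-XXL) biosensor, grown in DMEM + 10% FBS, 1% glutamine, 37 °C, 6% CO2. Cells preincubated 30 min at 37 °C in aCSF containing 10 μM PNU-120596 (final). Agonist injected at 30 s. FRET ratio (527/485 nm) followed over 120 s at 37 °C, triplicate wells. EC50 from variable-slope sigmoidal fit of mean peak ratios, normalized to the 316 μM response.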
# [3] = target: T3, Neuronal acetylcholine receptor; alpha4/beta2 (Homo sapiens) (UniProt P17787+P43681); experiment: Antagonist activity at alpha4beta2 nAChR (unknown origin) transfected in HEK cells assessed as decrease in epibatidine-induced intracellular calcium release incubated for 30 mins by FRET assay
# [4] = target: T2, Neuronal acetylcholine receptor subunit alpha-7; experiment: Agonist activity at alpha7 nAChR (unknown origin) transfected in HEK cells assessed as increase in intracellular calcium release incubated for 30 mins by FRET assay; type: cell-based
# Procedure, shortened: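 Stable HEK cell line expressing α7 nAChR with TN-XXL FRET calcium biosensor (CNiFER), in DMEM with 10% FBS at 37 °C, 6% CO2. Cells preincubated 30 min at 37 °C in aCSF with PNU-120596 (10 µM final). FRET ratio (527/485 nm, 436 nm excitation) read at 37 °C over 120 s, agonist injected at 30 s, triplicate wells. EC50 from variable-slope sigmoidal fit of mean peak ratios, normalized to 316 µM response.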
# [5] = target: T2, Neuronal acetylcholine receptor subunit alpha-7; experiment: Inhibition of human alpha7 nAChR expressed in Xenopus laevis oocytes assessed as decrease in ACh-induced channel currents at -60 mV holding potential by two electrode voltage clamp assay; type: cell-based
# Procedure, shortened: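 Human α7 nAChR in oocytes under two-electrode voltage clamp at -60 mV, Ringer's pH 7.2, 2 mL/min. Test compound applied 12 s with 211 s washout, then 60 µM ACh applied. ACh response normalized to the mean of two ACh precontrols per oocyte. Inhibition concentration-response curves from six cells, Hill equation fit.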
# [6] = target: T2, Neuronal acetylcholine receptor subunit alpha-7; experiment: Agonist activity at human alpha7 nAChR expressed in Xenopus laevis oocytes assessed as increase in channel currents at 30 uM at -60 mV holding potential in presence of 10 uM PNU-120596 by two electrode voltage clamp assay; type: cell-based
# Procedure, shortened: (§1)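 Oocytes expressing human α7 nAChR (with human RIC-3 cDNA available), clamped at -60 mV in Ringer's pH 7.2 with 1 µM atropine, 2 mL/min flow. Drug applied 12 s, 211 s washout. Responses normalized to mean of two 60 µM ACh precontrol responses per oocyte. Data from six cells. Concentration-response data fit to the Hill equation. Sequence included 30 µM test compound, then 60 µM ACh, then 10 µM PNU-120596.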
# [7] = target: T3, Neuronal acetylcholine receptor; alpha4/beta2 (Homo sapiens); experiment: Agonist activity at human (alpha4)2 (beta2)3 nAChR expressed in Xenopus laevis oocytes assessed as increase in channel currents at 30 uM at -60 mV holding potential by two electrode voltage clamp assay; type: cell-based
# Procedure, shortened: (§2)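 Two-electrode voltage clamp on oocytes at -60 mV in Ringer's (115 mM NaCl, 2.5 mM KCl, 1.8 mM CaCl2, 10 mM HEPES, 1 µM atropine, pH 7.2), 4 mL/min flow. Test compound applied 6 s, then 271 s washout. Normalized to mean of two ACh precontrols: 30 µM for α1β1εδ, 100 µM for α3β4, 100 µM for LS α4β2, 10 µM for HS α4β2.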
# [8] = target: T2, Neuronal acetylcholine receptor subunit alpha-7; experiment: Agonist activity at human alpha7 nAChR expressed in Xenopus laevis oocytes assessed as increase in channel currents at 30 uM at -60 mV holding potential followed washout for 211 sec and then 60 uM of Ach was applied by two electrode voltage clamp assay
# [9] = species on record: Mus musculus; experiment: Agonist activity at mouse alpha1beta1epsilondelta nAChR expressed in Xenopus laevis oocytes assessed as increase in channel currents at 30 uM at -60 mV holding potential by two electrode voltage clamp assay; type: cell-based; procedure, shortened: as §2
# [10] = target: T4, Neuronal acetylcholine receptor; alpha3/beta4 (Homo sapiens) (UniProt P30926+P32297); experiment: Agonist activity at human alpha3beta4 nAChR expressed in Xenopus laevis oocytes assessed as increase in channel currents at 30 uM at -60 mV holding potential by two electrode voltage clamp assay; type: cell-based; procedure, shortened: as §2
# [11] = target: T3, Neuronal acetylcholine receptor; alpha4/beta2 (Homo sapiens); experiment: Agonist activity at human (alpha4)3 (beta2)2 nAChR expressed in Xenopus laevis oocytes assessed as increase in channel currents at 30 uM at -60 mV holding potential by two electrode voltage clamp assay; type: cell-based; procedure, shortened: as §2
# [12] = target: T3, Neuronal acetylcholine receptor; alpha4/beta2 (Homo sapiens); experiment: Inhibition of human (alpha4)3 (beta2)2 nAChR expressed in Xenopus laevis oocytes assessed as increase in channel currents at 30 uM at -60 mV holding potential by two electrode voltage clamp assay; type: cell-based
# [13] = target: T3, Neuronal acetylcholine receptor; alpha4/beta2 (Homo sapiens); experiment: Inhibition of human (alpha4)2 (beta2)3 nAChR expressed in Xenopus laevis oocytes assessed as increase in channel currents at 30 uM at -60 mV holding potential by two electrode voltage clamp assay; type: cell-based
# [14] = target: T2, Neuronal acetylcholine receptor subunit alpha-7; experiment: Agonist activity at human alpha7 nAChR expressed in Xenopus laevis oocytes assessed as increase in channel currents at -60 mV holding potential by two electrode voltage clamp assay relative Ach; type: cell-based; procedure, shortened: as §1
# [15] = target: T2, Neuronal acetylcholine receptor subunit alpha-7; experiment: Agonist activity at human alpha7 nAChR expressed in Xenopus laevis oocytes assessed as increase in channel currents at 30 uM at -60 mV holding potential by two electrode voltage clamp assay; type: cell-based; procedure, shortened: as §1
# [16] = species on record: Mus musculus; experiment: Inhibition of mouse alpha1beta1epsilondelta nAChR expressed in Xenopus laevis oocytes assessed as increase in channel currents at 30 uM at -60 mV holding potential by two electrode voltage clamp assay; type: cell-based
# [17] = target: T4, Neuronal acetylcholine receptor; alpha3/beta4 (Homo sapiens); experiment: Inhibition of human alpha3beta4 nAChR expressed in Xenopus laevis oocytes assessed as increase in channel currents at 30 uM at -60 mV holding potential by two electrode voltage clamp assay; type: cell-based
# T2 sequence (P36544 whole entry): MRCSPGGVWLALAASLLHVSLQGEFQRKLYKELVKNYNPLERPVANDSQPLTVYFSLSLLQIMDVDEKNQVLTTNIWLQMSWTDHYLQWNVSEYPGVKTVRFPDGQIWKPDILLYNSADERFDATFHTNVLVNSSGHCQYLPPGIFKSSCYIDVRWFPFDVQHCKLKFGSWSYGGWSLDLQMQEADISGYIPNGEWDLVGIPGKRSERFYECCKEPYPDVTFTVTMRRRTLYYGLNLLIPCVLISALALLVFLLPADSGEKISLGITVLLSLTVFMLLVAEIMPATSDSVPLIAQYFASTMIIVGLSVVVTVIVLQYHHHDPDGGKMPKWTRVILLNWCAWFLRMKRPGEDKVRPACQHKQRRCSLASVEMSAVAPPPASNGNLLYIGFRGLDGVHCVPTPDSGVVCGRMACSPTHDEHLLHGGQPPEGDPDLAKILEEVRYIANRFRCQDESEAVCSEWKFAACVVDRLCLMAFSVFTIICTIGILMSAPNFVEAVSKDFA
smiles,measurement,setting,value
COc1ccccc1-c1cc(N(Cc2ccccc2)Cc2ccccn2)nc(N)n1,Ka,[1],4.1 µM
same,EC50,[2],> 13300 nM
same,Ka,[3],1.3 µM
Nc1nc(-c2ccccc2Cl)cc(N(Cc2ccccn2)Cc2ccccn2)n1,Ka,[1],> 10 µM
same,EC50,[2],160 nM
same,Ka,[3],3.4 µM
c1ccc(CN(Cc2ccccn2)c2cc(-c3ccsc3)ncn2)nc1,Ka,[1],> 10 µM
same,EC50,[2],2100 nM
same,Ka,[3],> 10 µM
COc1cccc(OC)c1-c1cc(N(Cc2ccccn2)Cc2ccccn2)nc(N)n1,Ka,[1],> 10 µM
same,EC50,[2],5400 nM
same,Ka,[3],7.1 µM
COc1ccccc1-c1cc(N(Cc2ccccn2)Cc2ccccn2)nc([S+](C)[O-])n1 (centres undefined),Ka,[1],> 10 µM
same,EC50,[2],920 nM
same,Ka,[3],> 10 µM
COc1ccc(-c2cc(N(Cc3ccccn3)Cc3ccccn3)nc(N)n2)c(OC)c1,EC50,[4],70 nM
same,Ka,[1],> 10 µM
same,Ka,[3],2.5 µM
Fc1ccccc1-c1cc(N(Cc2ccccn2)Cc2ccccn2)ncn1,Ka,[1],8.4 µM
same,EC50,[2],360 nM
same,Ka,[3],5.6 µM
CC(C)Oc1ccccc1-c1cc(N(Cc2ccccn2)Cc2ccccn2)nc(N)n1,Ka,[1],> 10 µM
same,EC50,[2],890 nM
same,Ka,[3],1.5 µM
Nc1nc(-c2ccsc2)cc(N(Cc2ccccn2)Cc2ccccn2)n1,EC50,[4],500 nM
same,Ka,[1],> 10 µM
same,Ka,[3],> 10 µM
COc1ccc(-c2cc(N(Cc3ccccn3)Cc3ccccn3)nc(N)n2)c(F)c1,IC50,[5],470 nM
same,Activity,[6],Active
same,Activity,[7],inactive
same,Activity,[8],inactive
same,Activity,[9],inactive
same,Ka,[1],5.3 µM
same,Activity,[10],inactive
same,EC50,[2],30 nM
same,Activity,[11],inactive
same,inhibition,[12],inactive
same,inhibition,[13],inactive
same,Ka,[3],3.2 µM
same,EC50,[14],110 nM
same,Imax,[14],0.84
same,Activity,[15],Active
same,inhibition activity (active/inactive),[16],Active
same,inhibition,[17],Active
COc1ncccc1-c1cc(N(Cc2ccccn2)Cc2ccccn2)nc(N)n1,Ka,[1],> 10 µM
same,EC50,[2],230 nM
same,Ka,[3],> 10 µM
CSc1ccccc1-c1cc(N(Cc2ccccn2)Cc2ccccn2)nc(N)n1,Ka,[1],> 10 µM
same,EC50,[2],240 nM
same,Ka,[3],4.3 µM
COc1ccccc1-c1cc(N(Cc2ccccn2)Cc2ccccn2)nc(SC)n1,Ka,[1],2.8 µM
same,EC50,[2],110 nM
same,Ka,[3],1.1 µM
c1ccc(CN(Cc2ccccn2)c2cc(N3CCOCC3)ncn2)nc1,Ka,[1],> 10 µM
same,EC50,[2],> 13300 nM
same,Ka,[3],> 10 µM
COc1ccccc1-c1cc(N(Cc2ccccn2)Cc2ccccn2)nc(S(C)(=O)=O)n1,Ka,[1],> 10 µM
same,EC50,[2],690 nM
same,Ka,[3],7.2 µM
COc1ccccc1-c1cc(N(Cc2ccccn2)Cc2ccccn2)nc(C(F)(F)F)n1,Ka,[1],3.7 µM
same,EC50,[2],530 nM
same,Ka,[3],1.7 µM
CSc1nc(-c2ccsc2)cc(N(Cc2ccccn2)Cc2ccccn2)n1,Ka,[1],2.2 µM
same,EC50,[2],1800 nM
same,Ka,[3],3.4 µM
COc1ccc(-c2cc(N(Cc3ccccn3)Cc3ccccn3)ncn2)c(F)c1,IC50,[5],1300 nM
same,Activity,[6],Active
same,Activity,[7],inactive
same,Activity,[8],inactive
same,Activity,[9],inactive
same,Ka,[1],5.4 µM
same,Activity,[10],inactive
same,EC50,[2],69 nM
same,Activity,[11],inactive
same,inhibition,[12],inactive
same,inhibition,[13],inactive
same,Ka,[3],3 µM
same,EC50,[14],600 nM
same,Imax,[14],0.53
same,Activity,[15],Active
same,inhibition activity (active/inactive),[16],Active
same,inhibition,[17],Active
COc1ccccc1-c1cc(N(Cc2ccccn2)Cc2ccccn2)ncn1,IC50,[5],3500 nM
same,Activity,[6],Active
same,Activity,[7],inactive
same,Activity,[8],inactive
same,Activity,[9],inactive
same,Ka,[1],> 10 µM
same,Activity,[10],inactive
same,EC50,[2],140 nM
same,Activity,[11],inactive
same,inhibition,[12],inactive
same,inhibition,[13],inactive
same,Ka,[3],7.9 µM
same,EC50,[14],3350 nM
same,Imax,[14],0.89
same,Activity,[15],Active
same,inhibition activity (active/inactive),[16],Active
same,inhibition,[17],Active
CC(C)COc1ccccc1-c1cc(N(Cc2ccccn2)Cc2ccccn2)nc(N)n1,Ka,[1],5.5 µM
same,EC50,[2],1600 nM
same,Ka,[3],1.3 µM
COc1ccccc1-c1cc(N(Cc2ccccn2)Cc2ccccn2)nc(N)n1,IC50,[5],370 nM
same,Activity,[7],inactive
same,EC50,[4],70 nM
same,Activity,[8],inactive
same,Activity,[9],inactive
same,Ka,[1],> 10 µM
same,Activity,[10],inactive
same,Activity,[11],inactive
same,inhibition,[12],inactive
same,inhibition,[13],inactive
same,Ka,[3],6.3 µM
same,EC50,[14],350 nM
same,Imax,[14],0.98
same,Activity,[15],Active
same,inhibition activity (active/inactive),[16],Active
same,inhibition,[17],Active
FC(F)(F)c1nc(-c2ccsc2)cc(N(Cc2ccccn2)Cc2ccccn2)n1,Ka,[1],3.6 µM
same,EC50,[2],2500 nM
same,Ka,[3],0.96 µM
COc1cc(F)ccc1-c1cc(N(Cc2ccccn2)Cc2ccccn2)nc(N)n1,Ka,[1],> 10 µM
same,EC50,[2],120 nM
same,Ka,[3],4.8 µM
